Source: PubChem BioAssay
Shown are actives, neighbours in structure and some others; about 6.4% of the full set was active somewhere.
EphB4 antag = EphB4-ephrin-B2 interaction antagonism; P54760; EphB4 LBD / TNYL-RAW-Alexa532 peptide, fluorescence polarization; inhibition, % at 7 µM; 97,000 tested, 0.15% active;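 active = inhibition above the screen-wide mean inhibition plus 3 SD, cut at about 15% in these data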;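 note: 0% = DMSO wells and 100% = excess unlabeled TNYL-RAW peptide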
PostGolgi yeast = growth inhibition of a yeast mutant, post-Golgi transport screen. post-Golgi transport phenotypic cell assay. inhibition, % at 10 µM. 98,000 tested, 0.9% active. AID 739;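 note: yeast cells grown in 1536-well plates; yeast grown about 18 h at 30C before absorbance read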
HIV Rev-RRE inh = HIV Rev-RRE protein-RNA interaction inhibition. P05866. inhibition, % at 8 µM. Rev peptide-RRE RNA binding, FRET. AID 704. 97,000 tested, 0.79% active;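 active = inhibition above the screen-wide mean plus 3 SD, cut at about 35% in these data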;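 note: 0% = median DMSO wells and 100% = median Neomycin B control wells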
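Test system – labelled RRE RNA duplex and labelled Rev peptide · Reagent – labelled Rev peptide · Doses – one concentration, 8 µM nominal · Incubation – 5 + 15 min at 25 °C · Signal – FRET fluorescence readout · Read-out basis – % inhibition of FRET ratio versus controls · Control set – DMSO wells as 0% and neomycin B wells as 100% inhibition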
PostGolgi ctrl = inhibits growth of the yeast control strain; efflux-deficient yeast background strain, growth absorbance A615, 16 h; 98,000 tested, 5% active; AID 738; inhibition, % at 10 µM
Plk1 PBD FP = inhibitors of human Plk1 polo box domain binding; AID 693; Plk1 PBD phosphopeptide binding, fluorescence polarization; inhibition, %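 (tested at about 20 µM)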; P53350; 97,000 tested, 0.13% active; in the data active = inhibition above about 34%, passing the limit was not always enough
Target sequence (P53350 whole entry, looked up, the tested form may be a part): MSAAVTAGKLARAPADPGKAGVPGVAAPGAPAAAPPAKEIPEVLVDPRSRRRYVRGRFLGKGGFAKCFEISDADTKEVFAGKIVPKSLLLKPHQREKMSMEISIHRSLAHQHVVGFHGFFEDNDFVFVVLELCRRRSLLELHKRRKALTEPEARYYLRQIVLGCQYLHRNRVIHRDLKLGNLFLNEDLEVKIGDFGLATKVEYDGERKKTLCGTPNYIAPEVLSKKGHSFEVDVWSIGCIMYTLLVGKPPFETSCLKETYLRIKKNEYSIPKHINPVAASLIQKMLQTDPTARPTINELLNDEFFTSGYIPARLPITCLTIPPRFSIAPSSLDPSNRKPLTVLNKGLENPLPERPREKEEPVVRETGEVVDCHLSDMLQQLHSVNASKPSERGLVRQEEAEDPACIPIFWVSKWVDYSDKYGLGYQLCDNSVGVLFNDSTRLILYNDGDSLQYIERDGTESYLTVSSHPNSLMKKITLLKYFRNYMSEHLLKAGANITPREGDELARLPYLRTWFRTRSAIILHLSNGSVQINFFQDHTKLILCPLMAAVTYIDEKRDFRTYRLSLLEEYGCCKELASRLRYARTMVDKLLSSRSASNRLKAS
PLK1 kinase inh = inhibitors of human PLK1 kinase; 97,000 tested, 0.53% active; recombinant PLK1 kinase, TR-FRET peptide phosphorylation; inhibition, % at 10 µM;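 active = inhibition of 50% or more in the single-concentration screen; inactive = inhibition below 50%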;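 note: 0% = DMSO max control and 100% = H-89 dihydrochloride min control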
* = called active by the depositor; . = no result shown. Cut-off read from the data, not from the text of the source, unless noted: active = inhibition above about 30%; inactive = the rest.

SMILES | EphB4 antag | PostGolgi yeast | HIV Rev-RRE inh | PostGolgi ctrl | Plk1 PBD FP | PLK1 kinase inh
CC1=NOC(=O)/C1=C/c1ccc(N(C)C)cc1 | -2.0 | -1.3 | 86.2* | 1.5 | -14.2 | -63.2
Cc1ccc(-n2nnnc2SCc2nnc(-c3ccccc3Br)o2)c(C)c1 | . | -1.4 | . | 47.0* | . | .
CCc1cc(C(=O)OC)c(NC(=O)C2CC(=O)NN2Cc2ccccc2)s1 (centres undefined) | 0.2 | -7.0 | 2.4 | 4.0 | -7.6 | -7.7
Cc1ccc(-c2nc3c(=O)n(C)c4ccccc4c3o2)cc1 | 2.2 | 11.5 | -2.2 | 77.0* | 9.1 | -7.4
O=c1c2c3c(sc2ncn1/N=C/c1ccc([N+](=O)[O-])o1)CCCC3 | 0.8 | 105.4* | 12.2 | 60.3* | 15.3 | 3.0
CC(=Nc1cccc(C)c1)c1sc2ccccc2c1O | -7.0 | 4.4 | 25.1 | 6.5 | -36.1 | -12.3
N/N=c1\sc2ccccc2n1-c1ccccc1 | 6.0 | -23.5 | 7.8 | 30.1* | 3.3 | -2.9
COCc1[nH]nc2c1C(c1cc(OC)c(O)c(OC)c1)C(C#N)=C(N)O2 (centres undefined) | . | -2.6 | . | 1.9 | . | .
CN(C)S(=O)(=O)Oc1ccsc1C(=O)Nc1cccc(Cl)c1 | 3.2 | -6.8 | 9.8 | 21.7 | -5.4 | -7.3
Cc1cc(C)n(C(=O)c2ccc(NC(=O)C3COc4ccccc4O3)cc2)n1 (centres undefined) | 4.3 | -17.9 | 11.5 | 33.5* | 2.3 | -0.8
CCn1cc(Br)c(C(=O)Nc2cccc(SC)c2)n1 | -9.4 | 9.5 | 3.1 | 14.6 | -10.0 | -3.5
O=C(Nc1ccc(Cl)cc1)C1=Cc2ccccc2OC1 | -2.3 | -1.9 | 10.1 | 18.5 | 6.1 | -9.3
CC1(C)CC(=O)C2=C(C1)N=C1c3ccccc3C(=O)C1C2c1ccc(Cl)cc1 (centres undefined) | -0.1 | -6.1 | 4.2 | 18.3 | 14.4 | -5.1
Cc1nn(CC(O)Cn2c3c(c4ccccc42)CCN(C)C3=O)c(C)c1Br (centres undefined) | -3.5 | -8.2 | 5.2 | 43.3* | -14.3 | -8.2
Brc1ccc(CSc2nnc(-c3cnccn3)n2Cc2ccco2)cc1 | -3.4 | 7.2 | 5.2 | 38.0* | -8.1 | -11.4
O=C(CSc1n[nH]c(=O)n1C1CC1)Nc1cc(Cl)ccc1Oc1ccccc1 | -8.3 | -4.8 | 8.8 | 7.5 | 4.4 | -13.8
COCCNC(=O)CN1CCN(C(c2ccccc2)c2ccccc2)CC1 | 4.5 | 15.2 | 4.1 | 9.1 | -6.9 | -10.9
CCOc1nc(Nc2ccc(OC)cc2)nc(OCC)n1 | -3.6 | -1.2 | 2.0 | 22.5 | -9.4 | 6.3
N#CC(C#N)=C/C(C#N)=C(/N)N1CCN(c2ccc(Cl)cc2)CC1 | 1.6 | 47.5* | 9.0 | 30.6* | 0.9 | -13.7
CCc1nc(N2CCN(Cc3ccc4c(c3)OCO4)CC2)c2oc3ccccc3c2n1 | -6.2 | 11.6 | -1.8 | 15.2 | -0.3 | -8.9
COC(=O)c1c(-c2ccc3ccccc3c2)csc1NC(=O)Cc1ccc(OC)c(OC)c1 | 0.2 | -1.4 | 7.3 | 15.4 | 9.0 | -6.3
Cc1cc(C)c2c(N)c(S(=O)(=O)Cc3ccccc3)sc2n1 | -0.6 | -2.8 | 1.0 | -2.5 | -19.4 | -10.9
O=C(Nc1ccc2c(c1)OCCO2)c1cc2sccc2n1Cc1ccc(F)cc1 | -6.2 | -4.6 | 8.5 | 52.9* | -17.1 | -14.8
Cc1c(Cl)cccc1NC(=O)C1NC(=O)CC1c1ccccc1 (centres undefined) | -7.7 | -2.0 | -1.4 | -3.6 | 2.9 | -10.4
COc1ccc(/C=C(/C(=O)Nc2ccccc2C(=O)N2CCCC2)c2ccccc2)cc1 | 3.1 | 2.4 | 9.9 | 35.6* | -4.7 | -6.8
COc1nc(-c2cccs2)cc(-c2ccc(C)cc2)c1C#N | -5.1 | 0.7 | 7.6 | 5.4 | -7.0 | 4.0
CC(C)c1ccc(C2CC(=O)c3cnc(N4CCc5ccccc5C4)nc3C2)cc1 (centres undefined) | 2.3 | -4.8 | 13.8 | 11.3 | -6.4 | -16.4
COC(=O)CCN(C(=O)c1cccc(OC(C)=O)c1)c1ccccn1 | -6.6 | -4.8 | 0.6 | 12.3 | 11.1 | -7.2
Cc1cc2c(cc1C)CSC(c1ccccc1O)SC2 | -0.8 | 0.7 | 14.1 | 30.7* | -12.8 | -26.9
Cc1onc(-c2c(Cl)cccc2Cl)c1C(=O)N/N=C(\N)COc1ccc(Cl)cc1 | 0.0 | 2.0 | 0.8 | 32.2* | -17.1 | -6.2
